The sample as a whole holds a higher share of hits than the screen did.
Mdm2 ligase inh – Mdm2 E3 ligase (human) inhibition; Q00987; cell-based MDM2 ubiquitination luciferase reporter, 2 h; 0 = plate control, 100 = twice control, blank-subtracted; signal enhancement, % at 5 µM; 210,000 tested, 0.11% active; AID 1230;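 active = signal enhancement of 30% or more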;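 note: luminescence tracks abundance of the self-degrading MDM2-luciferase fusion protein; higher signal means inhibition of MDM2 E3 ligase activity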
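Test system: stable mammalian line carrying autodegrading MDM2–luciferase fusion reporter; quantity: 2000 cells in each well; times: 4 h cell settling then 2 h compound exposure, 37 °C; detection: luminescence with SteadyLite reagent, 15 min at room temperature; evaluation: percent signal gain over controls, blank-subtracted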
S1P3 antag – S1P3 (human) receptor antagonism | CHO S1P3 NFAT-BLA reporter, FRET fluorescence, antagonist mode | inhibition, % at 4.98 µM | 170,000 tested, 0.27% active | AID 485;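 active = inhibition above the plate cutoff, the mean inhibition of test wells on that plate plus 3 SD, cut at about 28% in these data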;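 note: cells challenged with S1P at its EC80 of 0.8 µM; blue over green emission ratio from cleaved BLA substrate after 4 h stimulation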
Target sequence (Q99500 whole entry, looked up): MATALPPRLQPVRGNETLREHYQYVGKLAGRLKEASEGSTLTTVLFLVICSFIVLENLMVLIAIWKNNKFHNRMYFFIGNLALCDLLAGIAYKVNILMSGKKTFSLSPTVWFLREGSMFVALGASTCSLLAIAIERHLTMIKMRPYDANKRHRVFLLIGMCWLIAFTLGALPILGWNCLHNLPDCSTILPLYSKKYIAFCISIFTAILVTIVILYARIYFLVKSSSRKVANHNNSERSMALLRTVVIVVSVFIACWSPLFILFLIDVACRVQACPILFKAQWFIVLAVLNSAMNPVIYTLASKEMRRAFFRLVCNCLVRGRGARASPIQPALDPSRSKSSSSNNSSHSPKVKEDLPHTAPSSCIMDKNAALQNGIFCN
Lmaj promast – Leishmania major promastigote growth inhibition | Leishmania major promastigotes, resazurin fluorescence viability | inhibition, % at 10 µM | 200,000 tested, 9% active | AID 1063; in the data active = inhibition above about 50%;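 note: promastigotes grown with compound for 44 hours at 28 °C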
S1P4 antagonist – human S1P4 receptor antagonism. S1P4-expressing cells, antagonist mode, reporter read-out. 220,000 tested, 0.26% active. inhibition, % at 4.98 µM. AID 1510. O95977; in the data active = inhibition above about 29%
S1P4 agonist – human S1P4 receptor agonism. 220,000 tested, 0.35% active. activation, % at 4.98 µM. O95977. S1P4-expressing cell line, agonist reporter assay; in the data active = activation above about 11%
Of the large screens only hits and unclear results are named; the others gave an inactive call.

Cc1nc2cc(-c3cccc(F)c3)nn2c(C)c1CCC(=O)NC(C)c1ccc2c(c1)OCCO2 (stereo not given)	Lmaj promast 96.7 (no result: Mdm2 ligase inh)
COC(=O)CS(=O)(=O)c1ccsc1C(=O)Nc1ccc(F)c(F)c1	none
O=C(Nn1cc(C(=O)Nc2ccccc2F)c2ccccc2c1=O)c1cnccn1	Lmaj promast 74
O=C(CSc1nc(-c2ccc(F)cc2)cc(C(F)(F)F)n1)NCc1ccco1	none (no result: S1P3 antag)
CCOc1cc(S(=O)(=O)N2CCCCC2)ccc1Cl	none
Cc1c(C(=O)Nc2nnc(SCc3ccccc3Cl)s2)cccc1[N+](=O)[O-]	Lmaj promast 74
COC(=O)c1ccc(C(=O)OC)c(NC(=O)CSc2cccc[n+]2[O-])c1	Lmaj promast 98 (no result: S1P3 antag)
Cc1cc(OCC(O)CN2CCN(C)CC2)ccc1C(C)C (stereo not given)	Lmaj promast 90
COC(=O)c1ccccc1S(=O)c1snnc1C (stereo not given)	none
O=C(NCCCN1CCOCC1)c1sc2ccccc2c1Cl	Lmaj promast 80
OC(COc1ccc(Cl)cc1)CN1CCCCC1 (stereo not given)	Lmaj promast 89
Cc1ccc(C(c2nnnn2C(C)(C)C)N(Cc2ccco2)Cc2cccs2)cc1 (stereo not given)	S1P3 antag 90
Cc1ccccc1N(CC(=O)Nc1ccc(S(=O)(=O)N2CCOCC2)cc1)S(C)(=O)=O	none
O=C(Nc1ccc(Cl)c(Cl)c1)N1CCC(N2CCCCC2)CC1	Lmaj promast 91.0
O=C(CC1CCCCC1)N1CCCC(c2nc(-c3ccc(S(=O)(=O)N4CCCC4)cc3)no2)C1 (stereo not given)	Lmaj promast 55 (no result: S1P3 antag)
C/C(=N\N=C(N)N)c1cccc([N+](=O)[O-])c1	Lmaj promast 64
COc1ccc(-c2onc(C)c2-c2cnn(-c3ccccc3)c2)c(O)c1C	Lmaj promast 84
COc1ccc(-c2n[nH]c(C)c2-c2cnn(-c3ccccc3)c2)c(O)c1	none (no result: Mdm2 ligase inh)
CCN1CCN(CC(O)COc2cccc(OC)c2)CC1 (stereo not given)	none
Cc1ccc(NC(=O)CSc2nnc(C)c(=O)[nH]2)cc1C	none
CCOC(=O)c1c(NC(=O)CN2CCN(C(=O)c3ccco3)CC2)sc2c1CCCC2	Lmaj promast 52 (no result: S1P3 antag)
CCOc1ccc(NC(=S)N2CCN(CCN3C(=O)c4cccc5cccc(c45)C3=O)CC2)cc1	Lmaj promast 71
Cc1cccc(C)c1OCC(O)CN1CCC(CN2C(=O)c3cccc4cccc(c34)C2=O)CC1 (stereo not given)	Lmaj promast 93 (no result: S1P3 antag)
COc1ccc(C(=O)CCN2CCCCCC2)cc1	Lmaj promast 85 (no result: S1P3 antag)
Cc1ccc(-c2nnn3c2nc(NCCc2ccc(S(N)(=O)=O)cc2)c2ccccc23)cc1	Lmaj promast 72.6
CC(=O)Nc1cccc(-n2nnc(SCC(=O)N(C)c3ccccc3)n2)c1	none (no result: Lmaj promast)
COc1ccc(C(=O)c2cnc3ccccc3c2-c2ccccc2)cc1	none (no result: S1P3 antag)
O=[N+]([O-])c1cccc2ccc(/C=C/c3ccc(F)cc3)nc12	Lmaj promast 57
CCOC(=O)C1CCN(Cc2ccc(C(=O)OC)cc2)CC1	Lmaj promast 95
CCOC(=O)c1ccc(/C=C2/C=C(c3ccccc3)N(c3ccc(Cl)c(C(=O)O)c3)C2=O)cc1	none
CC(=O)Oc1ccc2c(=O)c(/C=N/c3cc(=O)[nH]c(=S)[nH]3)coc2c1	none (no result: Lmaj promast)
O=C1C2C3C=CC(C4CC34)C2C(=O)N1Cc1ccco1 (stereo not given)	none
O=C(Nc1ccccc1)c1ccc2snnc2c1	Lmaj promast 77
COc1ccc(O)c(/C=N/n2c(-c3ccco3)csc2=Nc2cccnc2)c1	Lmaj promast 91.2
CC(C)(C)NC(=O)c1cccc(NC(=O)CSc2ccc(Cl)cc2)c1	Lmaj promast 91
C=CCn1c(C(C)(C)C)nc2ccccc21	none
CC(C)(C)NC(=O)COC(=O)c1ccc(Cl)nc1	none
O=C(NC1=NCCS1)c1sc2cc(Cl)cc(Cl)c2c1Cl	Lmaj promast 76

Bioassay records as filed in PubChem.
